# From ChEMBL document CHEMBL1155317, “Design and optimisation of potent gp120-CD4 inhibitors” (Bioorg Med Chem Lett, 2009)
# Tests used:
# [1] = Inhibition of HIV1 NL4-3 gp160 assessed as inhibition of interaction between gp120 and host CD4 receptor by cell-cell fusion assay; set-up: species or system Human immunodeficiency virus 1
# [2] = system: Human immunodeficiency virus 1; assay: Antiviral activity against Human immunodeficiency virus 1 isolate 04-116881_VL_338.52; assay type: functional
# Outline: (§1)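 Testing against these strains was contracted out and used the PhenoSense phenotypic antiviral assay.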
# [3] = system: Human immunodeficiency virus 1; assay: Antiviral activity against Human immunodeficiency virus 1 isolate 04-116880_VL_696.65; assay type: functional; outline: as §1
# [4] = system: Human immunodeficiency virus 1; assay: Antiviral activity against Human immunodeficiency virus 1 isolate 04-116870_VL_181.51; assay type: functional; outline: as §1
# [5] = system: Human immunodeficiency virus 1; assay: Antiviral activity against Human immunodeficiency virus 1 isolate 04-116869_VL_833.52; assay type: functional; outline: as §1
# [6] = system: Human immunodeficiency virus 1; assay: Antiviral activity against Human immunodeficiency virus 1 isolate 04-116875_VL_279.69; assay type: functional; outline: as §1
# [7] = system: Human immunodeficiency virus 1; assay: Antiviral activity against Human immunodeficiency virus 1 isolate 04-116890_VL_781.45; assay type: functional; outline: as §1
# [8] = Fraction of compound absorbed in rat at 1 mg/kg, iv and 1 mg/kg, po; assay type: ADME, organism-based; conditions: in vivo, read-out: Fabs
# [9] = system: Human immunodeficiency virus 1; assay: Antiviral activity against Human immunodeficiency virus 1 isolate 04-116883_VL_432.63; assay type: functional; outline: as §1
# [10] = system: Human immunodeficiency virus 1; assay: Antiviral activity against Human immunodeficiency virus 1 isolate 04-116878_VL_241.32; assay type: functional; outline: as §1
# [11] = system: Human immunodeficiency virus 1; assay: Antiviral activity against Human immunodeficiency virus 1 isolate 04-116871_VL_781.69; assay type: functional; outline: as §1
# [12] = system: Human immunodeficiency virus 1; assay: Antiviral activity against Human immunodeficiency virus 1 isolate 04-116872_VL_186.32; assay type: functional; outline: as §1
# [13] = system: Human immunodeficiency virus 1; assay: Antiviral activity against Human immunodeficiency virus 1 isolate 04-116876_VL_969.72; assay type: functional; outline: as §1
# [14] = system: Human immunodeficiency virus 1; assay: Antiviral activity against Human immunodeficiency virus 1 isolate 04-116889_VL_440.85; assay type: functional; outline: as §1
# [15] = system: Human immunodeficiency virus 1; assay: Antiviral activity against Human immunodeficiency virus 1 isolate 04-116873_VL_754.51; assay type: functional; outline: as §1
# [16] = system: Human immunodeficiency virus 1; assay: Antiviral activity against Human immunodeficiency virus 1 isolate 04-116892_VL_534.93; assay type: functional; outline: as §1
# [17] = system: Human immunodeficiency virus 1; assay: Antiviral activity against Human immunodeficiency virus 1 isolate 04-116886_VL_578.66; assay type: functional; outline: as §1
# [18] = system: Human immunodeficiency virus 1; assay: Antiviral activity against Human immunodeficiency virus 1 isolate 04-116893_VL_193.95; assay type: functional; outline: as §1
# [19] = system: Human immunodeficiency virus 1; assay: Antiviral activity against Human immunodeficiency virus 1 isolate 04-116868_VL_518.14; assay type: functional; outline: as §1
# [20] = system: Human immunodeficiency virus 1; assay: Antiviral activity against Human immunodeficiency virus 1 isolate 04-116882_VL_624.75; assay type: functional; outline: as §1
# [21] = system: Human immunodeficiency virus 1; assay: Antiviral activity against Human immunodeficiency virus 1 isolate 04-116885_VL_530.54; assay type: functional; outline: as §1
# Rattus norvegicus = assay: Unbound volume of distribution in rat at 1 mg/kg, iv and 1 mg/kg, po; assay type: ADME, organism-based; conditions: in vivo
# [22] = system: Human immunodeficiency virus 1; assay: Antiviral activity against Human immunodeficiency virus 1 isolate 04-116877_VL_938.28; assay type: functional; outline: as §1
# [23] = system: Human immunodeficiency virus 1; assay: Antiviral activity against Human immunodeficiency virus 1 JRCSF; assay type: functional, Human immunodeficiency virus type 1 (JRCSF ISOLATE); outline: as §1
# [24] = system: Human immunodeficiency virus 1; assay: Antiviral activity against Human immunodeficiency virus 1 isolate 04-116874_VL_560.34; assay type: functional; outline: as §1
# [25] = system: Human immunodeficiency virus 1; assay: Antiviral activity against Human immunodeficiency virus 1 isolate 04-116888_VL_113.66; assay type: functional; outline: as §1
# [26] = system: Human immunodeficiency virus 1; assay: Antiviral activity against Human immunodeficiency virus 1 isolate 04-116867_VL_837.51; assay type: functional; outline: as §1
# [27] = system: Human immunodeficiency virus 1; assay: Antiviral activity against Human immunodeficiency virus 1 isolate 04-116879_VL_988.03; assay type: functional; outline: as §1
# [28] = system: Human immunodeficiency virus 1; assay: Antiviral activity against Human immunodeficiency virus 1 isolate 04-116884_VL_328.45; assay type: functional; outline: as §1
# [29] = system: Human immunodeficiency virus 1; assay: Antiviral activity against Human immunodeficiency virus 1 HXB2; assay type: functional; outline: as §1
# [30] = system: Human immunodeficiency virus 1; assay: Antiviral activity against Human immunodeficiency virus 1 NL4-3 infected HeLaP4 cells after 5 days by beta-galactosidase reporter assay; assay type: functional, organism-based; conditions: Human immunodeficiency virus 1, NL4-3, HeLaP4, 120 h
# Outline: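 HeLa-P4 cells were premixed with NL4-3 virus and added at 10^5 cells/mL to wells containing diluted compound. Plates were incubated for 5 days at 37 °C in humidified 5% CO₂. Infection was quantified with a β-galactosidase reporter assay.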
smiles,measurement,setting,value
CNC(=O)c1cc(OC)c(O[C@@H](C)C(=O)N2CCN(c3ncnc4[nH]cnc34)C[C@H]2C)cn1,IC50,[1],296 nM
Cc1nc2c(OC(C)C(=O)N3CCN(C(=O)c4ccccc4)C[C@H]3C)cccc2[nH]1 (some centres undefined),IC50,[1],834 nM
C[C@H](Oc1cccc2nc(N(C)C)ccc12)C(=O)N1CCN(C(=O)c2ccccc2)C[C@H]1C,IC50,[1],3200 nM
CNC(=O)c1cc(OC)c(O[C@@H](C)C(=O)N2CCN(C(=O)c3ccccc3)C[C@H]2C)cn1,IC90,[2],299 nM
same,IC90,[3],> 2220 nM
same,IC90,[4],44 nM
same,IC90,[5],122 nM
same,IC90,[6],213 nM
same,IC90,[7],170 nM
same,Fa,[8],100%
same,IC90,[9],> 2220 nM
same,IC90,[10],> 2220 nM
same,IC90,[11],9 nM
same,IC90,[12],> 2220 nM
same,IC50,[1],14 nM
same,IC90,[13],436 nM
same,IC90,[14],56 nM
same,IC90,[15],21 nM
same,IC90,[16],> 2220 nM
same,IC90,[17],> 2220 nM
same,IC90,[18],354 nM
same,IC90,[19],26 nM
same,IC90,[20],106 nM
same,IC90,[21],178 nM
same,Vdu,Rattus norvegicus,2.2 L/kg
same,IC90,[22],21 nM
same,IC90,[23],4 nM
same,IC90,[24],71 nM
same,IC90,[25],> 2220 nM
same,IC90,[26],383 nM
same,IC90,[27],242 nM
same,IC90,[28],9 nM
same,IC90,[29],13 nM
Cc1nn(C)c2cccc(OC(C)C(=O)N3CCN(C(=O)c4ccccc4)C[C@H]3C)c12 (some centres undefined),IC50,[1],15 nM
same,IC50,[30],79 nM
CC(Oc1cccc2cnccc12)C(=O)N1CCN(C(=O)c2ccccc2)C[C@H]1C (some centres undefined),IC50,[1],103 nM
same,IC50,[30],492 nM
CNC(=O)c1ccc(O[C@@H](C)C(=O)N2CCN(C(=O)c3ccccc3)C[C@H]2C)c2c(C)n[nH]c12,IC50,[1],> 10000 nM
CC(Oc1cncc2ccccc12)C(=O)N1CCN(C(=O)c2ccccc2)C[C@H]1C (some centres undefined),IC50,[1],9370 nM
